The results in this text go back to ChEMBL document CHEMBL4017498, “Pilot in Vivo Structure-Activity Relationship of Dihydromethysticin in Blocking 4-(Methylnitrosamino)-1-(3-pyridyl)-1-butanone-Induced O6-Methylguanine and Lung Tumor in A/J Mice” (J Med Chem, 2017).

SMILES strings stand for the structures.

Series [1] relates to Mus musculus. Put plainly: Toxicity in NNK-induced long-term lung adenoma A/J mouse model assessed as effect on liver weight at 25 ppm administered with AIN-M powder […] followed by NNK induction on day 7 at 100 mg/kg during compound dosing and […] post last dose measured after day 119. It counts as organism-based. The following applies: in vivo, po. The method, boiled down: (§1)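 Female A/J mice fed AIN-93G diet with compound at 25 ppm. NNK given i.p. at 100 and 67 mg/kg on Day 7 and Day 14. Switched to AIN-M diet 24 h after the last NNK. On Day 119, mice were weighed, euthanized with CO2, and livers excised and weighed. Relative liver weight is liver weight divided by bodyweight for each mouse.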

Series [2] deals with Mus musculus. Briefly: Reduction in NNK-induced long-term lung adenoma formation in A/J mouse at 25 ppm administered with AIN-M powder […] followed by NNK induction on day 7 at 100 mg/kg during compound dosing and […] post last dose measured after day 119 relative to control. Also on record: scale not given: the % may be the effect or the level left. It counts as functional. The method, boiled down: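 Female A/J mice fed AIN-93G powder diet with compound at 25 ppm (added in ethanol, vacuum-dried, dose checked by HPLC). NNK in saline given i.p. at 100 and 67 mg/kg on Day 7 and Day 14. Treated diet stopped 24 h after the last NNK, then AIN-M diet. On Day 119, surface lung adenomas were counted blinded by a pathologist. Mean ± SD; one-way ANOVA with Dunnett's test vs NNK control.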

In series [3] the test system is Mus musculus. Put plainly: Toxicity in NNK-induced long-term lung adenoma A/J mouse model assessed as effect on liver weight at 25 ppm administered with AIN-M powder for […] followed by NNK induction on day 7 at 100 mg/kg during compound dosing and […] post last dose measured after day 119 relative to body weight. The class given is organism-based. The following applies: in vivo, po. The method, boiled down: as §1

Series [4] relates to Mus musculus. Briefly: Reduction in NNK-induced O6-methylguanine DNA adduct formation in A/J mouse lung at 200 ppm administered with AIN-93 G powder for 7 days followed by NNK-induction on day 7 post dose measured after 4 hrs by LC-ESI-MS/MS method relative to control. The class given is functional. Also on record: scale not given: the % may be the effect or the level left. The method, boiled down:
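Female A/J mice (6–7 weeks, one-week acclimation) fed AIN-93G powdered diet with 200 ppm compound from Day 0 (ethanol-processed diet for controls; n=3 per treatment, n=6 NNK control). Single i.p. NNK, 100 mg/kg in saline, on Day 7; lungs collected 4 h later. DNA isolated from half lung; O6-mG quantified by LC-MS/MS. Mean ± SD; one-way ANOVA with Dunnett's test versus NNK control.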

The test system of series [5] is Mus musculus. Briefly: Toxicity in NNK-induced long-term lung adenoma A/J mouse model assessed as effect on body weight at 25 ppm administered with AIN-M powder […] followed by NNK induction on day 7 at 100 mg/kg during compound dosing and […] at 67 mg/kg post last dose measured every once a week during compound dosing. The following applies: in vivo, po. The class given is organism-based. Summed up:
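Female A/J mice fed AIN-93G diet with compound at 25 ppm. NNK given i.p. at 100 mg/kg on Day 7 and 67 mg/kg on Day 14. Treated diet ended 24 h after the last NNK, followed by AIN-M diet. Bodyweight recorded once weekly and food intake twice weekly through Day 119.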

Series [6] in a line: Drug level in mouse liver microsomes treated with (+)DHM assessed as CYP450-mediated compound formation by LC-MS/MS method. The class given is ADME.
Series [7] concerns Liver. Put plainly: Drug level in mouse liver microsomes treated with (+)DHM by LC-MS/MS method. The class given is ADME, microsome. A general note: Liver microsomes are vesicles of endoplasmic reticulum, rich in cytochrome P450 enzymes.
Series [8] has as its system Liver. Briefly: Drug metabolism in mouse liver microsomes assessed as 7-(benzo[d][1,3]dioxol-5-yl)-5-hydroxy-3-methoxyhept-2-enoic acid formation by LC-MS/MS method. The class given is ADME, microsome.
The nature of series [9]: Drug metabolism in mouse liver microsomes assessed as CYP450-mediated 7-(3,4-dihydroxyphenyl)-5-hydroxy-3-methoxyhept-2-enoic acid formation by LC-MS/MS method. It counts as ADME.

For `COC1=CC(=O)OC(CCc2ccc3c(c2)CCC3)C1` (stereo not given), the Activity result in [1] is “Non-Toxic”; in series [2] it was 10.1%; in series [3] it was “Non-Toxic”; in series [4] it was 29.6%; in series [5] it was “Non-Toxic”.

`CO/C(=C/C(=O)O)CC(O)CCc1ccc(O)c(O)c1` (stereo not given): the Drug metabolism result in [6] was “Metabolite_Detected”.

As for `COC1=CC(=O)CC(CCc2ccc3c(c2)CCC3)C1` (stereo not given), the Activity in series [4] was 11.8%.

In the case of `COC1=CC(=O)CC(CCc2ccc3c(c2)OCO3)C1` (stereo not given), the Activity entry in series [1] is “Non-Toxic”; in [2], 89.4%; in series [3], “Non-Toxic”; in series [4], 63.8%; in [5], “Non-Toxic”.

For `CO/C(=C/C(=O)O)CC(O)CCc1ccc2c(c1)OCO2` (stereo not given), the Drug metabolism result in [7] was “Metabolite_Detected”.

Turning to `COC1=CC(=O)OC(CCc2ccccc2)C1` (racemic), the Activity result was “Non-Toxic” in series [1]; 6.3% in series [2]; “Non-Toxic” in series [3]; 16.4% in series [4]; “Non-Toxic” in series [5].

As for `COC1=CC(=O)OC(CCc2ccc3c(c2)OCO3)C1` (racemic), the Activity entry was “Non-Toxic” in series [1]; 94.2% in series [2]; “Non-Toxic” in series [3]; 72.3% in series [4]; “Non-Toxic” in series [5].

Turning to `COC1=CC(=O)O[C@@H](CCc2ccc3c(c2)OCO3)C1` [DIHYDROMETHYSTICIN], the Drug metabolism result in [8] and in [9] was “Metabolite_Detected” throughout.
